Screens deposited in PubChem BioAssay by NMMLSC.
RGS7-Gao reg = regulators of human RGS7-Galphao interaction. Multiplexed bead flow cytometry, RGS7-Galphao binding; actives lie on both sides. binding response (% of control), % at 10 µM. actives 0.35% (n = 220,000). AID 1439; in the data active means binding response below about 49% or above about 150%; inconclusive means no clear call, values can overlap the other calls; inactive means in between;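 further: fluorescent Galphao held in activated GDP-AlF4 state binding bead-coupled RGS7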
ABCB1 block = blocks JC-1 efflux by human ABCB1 transporter; inhibition, % at 6.6 µM; CCRF-Adr cells, flow cytometry; actives 0.067% (n = 190,000); AID 1326; P08183; in the data active means inhibition above about 40%;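 further: higher value means more JC-1 retained so stronger ABCB1 efflux block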
RGS4-Gao reg = modulates binding of RGS4 to human Galphao; actives 0.33% (n = 220,000); AID 1415; binding response (% of control), % at 10 µM; Multiplexed bead flow cytometry; actives lie on both sides; in the data active means binding response below about 49% or above about 150%; inactive means in between;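 further: fluorescent Galphao activated with aluminum fluoride binding bead-coupled RGS4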
RGS8-Gao = modulates binding of RGS8 to human Galphao | P09471 | multiplexed bead flow cytometry; actives lie on both sides | response (percent of control binding), % at 10 µM | actives 0.34% (n = 220,000); in the data active means response below about 60% or above about 140%; inactive means in between;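 further: Galphao activated as the GDP aluminium fluoride complex binding bead-coupled RGS8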
RGS16-Gao = regulators of human RGS16-Galphao interaction; actives 0.38% (n = 220,000); bead-based flow cytometry RGS16-Galphao binding, fluorescence; actives lie on both sides; O15492+P09471; AID 1441; binding response (% of control), % at 10 µM; call rule not given here;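 further: Galphao activated by GDP with aluminum fluoride before binding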
Target sequence (O15492 whole entry, looked up): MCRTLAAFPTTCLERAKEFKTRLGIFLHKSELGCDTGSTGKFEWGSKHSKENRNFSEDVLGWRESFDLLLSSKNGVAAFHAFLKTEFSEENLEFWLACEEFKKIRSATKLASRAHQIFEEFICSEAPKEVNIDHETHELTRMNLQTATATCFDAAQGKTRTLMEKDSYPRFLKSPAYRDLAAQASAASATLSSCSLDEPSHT
Target sequence (P09471 whole entry, looked up): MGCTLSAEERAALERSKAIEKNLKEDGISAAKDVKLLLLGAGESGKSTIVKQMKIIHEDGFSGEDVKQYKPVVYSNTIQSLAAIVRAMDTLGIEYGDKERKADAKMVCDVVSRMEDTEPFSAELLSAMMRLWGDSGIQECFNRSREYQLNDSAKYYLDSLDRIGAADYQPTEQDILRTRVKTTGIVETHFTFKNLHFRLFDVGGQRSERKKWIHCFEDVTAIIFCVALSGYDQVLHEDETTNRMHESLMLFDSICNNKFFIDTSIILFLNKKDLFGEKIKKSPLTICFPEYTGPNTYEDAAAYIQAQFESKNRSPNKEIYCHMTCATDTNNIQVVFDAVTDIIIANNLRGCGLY
ABCG2 inh = human ABCG2 inhibition, ABCB1 as counter-screen; Q9UNQ0; IgMXP3 cells, JC-1 efflux, flow cytometry; inhibition, % at 6.6 µM; actives 0.1% (n = 190,000); AID 1325;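 active means inhibition above 80%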
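Test system: ABCG2 IgMXP3 and barcoded ABCB1 CCRF-Adr cell mix; Schedule: cells with compound and JC-1, 10 min at 25 °C, rotating, no wash; Technique: flow cytometry of retained JC-1 fluorescence; Measure: % inhibition of efflux relative to nicardipine and DMSO; Controls: nicardipine high and DMSO low controls.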
Hits are given with their value; i = inactive; ? = inconclusive; nt = no result given; + = active, no number; [ ] = remark or other dose. Compounds with a hit are over-represented: about 0.9% of the library has one in this group of screens.

SMILES | RGS7-Gao reg | ABCB1 block | RGS4-Gao reg | RGS8-Gao | RGS16-Gao | ABCG2 inh
COC(=O)C1=C(C)N(CCCC(=O)O)C(=O)NC1c1cccs1 (configuration not stated) | i | 45 | i | i | i | i
CC[n+]1c(/C=C2/C=C(C)CC(C)(C)C2)sc2ccc(OC)cc21 | 163[activator] | i | 181[activator] | i | i | i
Cn1c(-c2ccc3c(c2)OCO3)cnc1NCc1cccc(O)c1 | i | i | i | i | i | i
Cc1ccnc2nc(C(=O)OCC(=O)c3c[nH]c4ccccc34)nn12 | ? | nt | i | i | i | nt
N#C/C(=C\c1ccc(O)c(O)c1)S(=O)(=O)c1ccccc1 | 203[activator] | i | 223[activator] | 155[activator] | 259[activator] | i
CN(CCN1CCc2ccccc2C1)Cc1nc(Cc2ccccc2F)no1 | 17 | i | 28 | 27 | 20 | i
Cc1ccc(NC(=O)c2cncc(Br)c2)cc1S(=O)(=O)N(C)C | i | i | i | i | i | i
CCCN1C(=O)/C(=C/c2c(NCCCOCC)nc3c(C)cccn3c2=O)SC1=S | i | 68 | i | i | i | i
COCCN1C(=O)/C(=C/c2ccc(N3CCCC3)cc2C)SC1=S | i | 67 | i | i | i | 91
COc1cc2c(cc1NC(=O)CSc1nnc(Cc3cccs3)n1Cc1ccco1)oc1ccccc12 | i | i | i | i | i | i
Cc1cc(C)n(CC(=O)n2c3ccccc3c3ccccc32)n1 | i | i | i | i | i | i
O=C(c1ccc(Cn2cc(Br)cn2)o1)N1N=C(C(F)F)CC1(O)C(F)F (configuration not stated) | i | i | 150[activator] | i | i | i
O=C(c1ccc(COc2ccc(Cl)cc2)o1)N1N=C(C(F)F)CC1(O)C(F)F (configuration not stated) | i | i | i | i | i | i
CCOc1ccccc1C(=O)Nc1cc(OC)ccc1OC | i | i | i | i | i | 100
CCSC1=NSC2=NC(=O)/C(=C\c3coc4ccccc4c3=O)C(=N)N12 | i | i | i | i | i | +
COc1ccc(-c2csc3nc(-c4ccccc4OC)oc(=O)c23)cc1 | ? | i | i | i | i | i
CC(=O)c1ccccc1NCC(=O)Nc1ccc(C)cc1 | i | i | i | i | i | i
CC1(C)CC(=O)C(C=NCCN2CCN(C3CC(=O)N(c4ccc(Br)cc4)C3=O)CC2)=C(O)C1 (configuration not stated) | i | i | i | i | i | i
CN(Cc1cccc(F)c1)CC(O)COCc1ccccc1Cl (configuration not stated) | i | i | i | i | i | i
CCOC(=O)/C(C#N)=C/Nc1ccsc1C(=O)OC | ? | nt | i | i | i | nt
CCOc1cccc(C(=O)Nc2cccc(-c3nnc(-c4ccc(C)cc4)o3)c2)c1 | i | i | 151[activator] | i | i | i
Cc1cccc(NC(=S)N2CCC(c3nc4ccccc4o3)CC2)c1C | 42 | i | 48 | 55 | i | i
CC(C(=O)c1ccccc1)[n+]1cccc(C(N)=O)c1 (configuration not stated) | ? | nt | i | i | i | nt
CCOc1ccc(CCNC(=O)Cn2ccc3ccccc3c2=O)cc1OCC | ? | i | i | i | i | i
Cn1c(C(=O)c2ccncc2)cc2ccccc21 | ? | nt | i | i | i | nt
SMILES | RGS7-Gao reg | ABCB1 block | RGS4-Gao reg | RGS8-Gao | RGS16-Gao | ABCG2 inh
CC(=O)Nc1ccc(N=Cc2c(O)c(C(=O)Nc3ccccc3)cc3ccccc23)cc1 | i | 70 | i | i | i | 103
Cc1c(N=Cc2nc3ccccc3n2C)c(=O)n(-c2ccccc2)n1C | i | i | i | i | i | 90
O=c1ccnc(Nc2ccc3c(c2)OCCO3)[nH]1 | i | i | i | i | i | i
O=C(C1CCN(S(=O)(=O)N2CCC3(CC2)OCCO3)CC1)N1CCC(Cc2ccccc2)CC1 | 298[activator] | i | 387[activator] | i | 526[activator] | i
CCc1ccc(N2CC(C(=O)Nc3ccc(C)c(S(=O)(=O)N4CCOCC4)c3)CC2=O)cc1 (configuration not stated) | 152[activator] | i | 181[activator] | 145[activator] | i | i
COc1ccc(NC(=O)c2cc(CN3C(=O)c4ccccc4C3=O)ccc2OC)cn1 | i | i | i | i | i | i
COc1cccc(CSc2nnc(C(F)(F)F)n2Cc2ccc(F)cc2)c1 | 12 | i | 20 | 12 | 0.4 | i
